Laboratory results reported in ChEMBL document CHEMBL1124043, “Pyrido[2,1-b]quinazolinecarboxamide derivatives as platelet activating factor antagonists” (J Med Chem, 1988).

Tests used:
[1] = tested on: Platelet-activating factor receptor (Canis familiaris); assay: Percent inhibition of binding of platelet activating factor (PAF) to dog platelets using [3H]PAF as radioligand at a concentration of 1 uM; conditions: Canis lupus familiaris
Cavia porcellus = species: Cavia porcellus; assay: Relative rate of hydrolysis in guinea pig whole liver homogenates; type: ADME
Outline: (§1)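 Whole liver homogenate, equivalent to 21 mg fresh liver, in 40 mM potassium phosphate pH 7.4 with 0.4 mM substrate, final volume 1.0 mL. Incubated 10 min at 37 °C, then quenched with acetonitrile-methanol (9:1). Amine product measured in the supernatant by HPLC. Unincubated and no-substrate controls run in parallel. Rate expressed as nmol formed/10 min per 21 mg liver.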

[2] = Relative rate of hydrolysis in squirrel monkey whole liver homogenates; type: ADME, tissue-based; conditions: saimiri, tissue homogenate
Outline: as §1

Canis familiaris = species: Canis familiaris; assay: Relative rate of hydrolysis in dog whole liver homogenates; type: ADME, Canis lupus familiaris
Outline: as §1

SMILES	inhibition [1] [%]	Relative rate (Cavia porcellus)	Relative rate [2]	Relative rate (Canis familiaris)
CC(C)c1ccc2nc3ccc(S(=O)(=O)NCCCCc4cccnc4)cn3c(=O)c2c1	7			
Cc1cc2nc3ccc(C(=O)NCCCCc4ccc[n+](C)c4)cn3c(=O)c2cc1C	0			
CC(C)c1ccc2nc3ccc(C(=O)NCCCc4cccnc4)cn3c(=O)c2c1	5			
CC(C)c1ccc2nc3ccc(CCCCCCc4cccnc4)cn3c(=O)c2c1	15			
CC(C)c1ccc2nc3ccc(C(=O)N[C@H](C)CCCc4cccnc4)cn3c(=O)c2c1		0.063	< 0.01	< 0.01
Cc1cc2nc3ccc(C(=O)NCCCCc4ccccc4)cn3c(=O)c2cc1C	4			
CC(C)c1ccc2nc3ccc(C(=O)NC(C)(C)CCCc4cccnc4)cn3c(=O)c2c1		< 0.01		
CC(CCCc1cccnc1)NC(=O)c1ccc2nc3ccc(C(C)C)cc3c(=O)n2c1 (racemic)		0.35	0.49	1.9
Cc1cc2nc3ccc(C(=O)NCCCCc4cnc[n+](C)c4)cn3c(=O)c2cc1C	0			
CC(C)c1ccc2nc3ccc(C(=O)NCCCCCCCc4cccnc4)cn3c(=O)c2c1	19			
CC(C)c1ccc2nc3ccc(C(=O)N[C@@H](C)CCCc4cccnc4)cn3c(=O)c2c1		0.5	0.26	1.9
CC(C)c1ccc2nc3ccc(CNCCCCc4cccnc4)cn3c(=O)c2c1	15			
CC(C)c1ccc2nc3ccc(C(=O)NCCCCc4cccnc4)cn3c(=O)c2c1		1		
CC(C)c1ccc2nc3ccc(C(=O)NCCCCCc4cccnc4)cn3c(=O)c2c1	9			
